For seven compounds, Decrease, inhibition and IC50 results are on record in ChEMBL document CHEMBL1132971, “New azolidinediones as inhibitors of protein tyrosine phosphatase 1B with antihyperglycemic properties” (J Med Chem, 2000).

Assay [1] addresses T1, Tyrosine-protein phosphatase non-receptor type 1 (Mus musculus) (UniProt P35821).
T1 sequence (whole entry): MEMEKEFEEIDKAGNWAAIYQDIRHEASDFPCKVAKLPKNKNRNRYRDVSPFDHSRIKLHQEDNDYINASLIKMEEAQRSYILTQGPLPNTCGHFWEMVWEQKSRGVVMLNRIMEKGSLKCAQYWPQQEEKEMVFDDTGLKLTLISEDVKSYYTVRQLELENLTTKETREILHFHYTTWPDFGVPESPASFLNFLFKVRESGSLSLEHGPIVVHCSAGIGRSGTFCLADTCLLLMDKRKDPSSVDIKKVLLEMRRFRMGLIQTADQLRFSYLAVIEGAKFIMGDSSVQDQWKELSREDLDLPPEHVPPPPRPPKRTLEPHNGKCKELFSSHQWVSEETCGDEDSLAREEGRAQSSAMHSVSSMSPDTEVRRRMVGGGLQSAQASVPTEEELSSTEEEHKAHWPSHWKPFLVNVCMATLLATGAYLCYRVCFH
Nature of the assay: In vivo ability to decrease plasma glucose levels in diabetic C57BL/KsJ ob/ob mouse at a dose 100 mg/kg/day. The format is functional, organism-based. The procedure, abridged:
(§1)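 Diabetic db/db or ob/ob mice dosed orally once daily for 4 days. Plasma glucose and insulin reported as percent change from a vehicle-treated group. 4-6 mice per group. Significance set at p < 0.05 or p < 0.01 versus vehicle; NS means generally less than -15% change.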

For assay [2], the target named is T2, Tyrosine-protein phosphatase non-receptor type 1 (Rattus norvegicus) (UniProt P20417).
T2 sequence (whole entry): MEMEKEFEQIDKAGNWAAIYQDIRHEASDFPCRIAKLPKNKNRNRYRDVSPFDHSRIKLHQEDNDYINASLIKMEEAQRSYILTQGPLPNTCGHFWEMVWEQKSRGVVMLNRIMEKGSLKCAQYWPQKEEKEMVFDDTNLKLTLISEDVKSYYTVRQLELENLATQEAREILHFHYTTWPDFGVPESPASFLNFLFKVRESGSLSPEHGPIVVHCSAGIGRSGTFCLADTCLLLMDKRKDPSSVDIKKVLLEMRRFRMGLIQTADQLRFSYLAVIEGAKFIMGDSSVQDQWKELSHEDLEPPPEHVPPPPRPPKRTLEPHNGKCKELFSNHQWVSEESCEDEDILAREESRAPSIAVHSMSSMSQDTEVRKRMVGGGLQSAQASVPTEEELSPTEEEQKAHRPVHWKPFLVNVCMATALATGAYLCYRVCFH
Put plainly: Inhibition of PTPase (PTP1B) activity in rat hepatic membrane at 50 uM concentration, using pNPP as the substrate. The format is cell membranes. The following applies: Liver. The procedure, abridged: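 Liver membranes from male Sprague-Dawley rats (100-150 g), about 30 µg protein per well. Preincubated 10 min at 37 °C with compound in 1.25% DMSO in 50 mM HEPES pH 7.4. Then 6.33 mM pNPP for 30 min at 37 °C, stopped with NaOH. p-Nitrophenol read at 410 nm. Run in triplicate. Reported as percent of untreated control.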

Assay [3] addresses T3, Tyrosine-protein phosphatase non-receptor type 1 (Rattus norvegicus, UniProt P20417).
T3 sequence (P20417 whole entry): T2 sequence (whole entry)
Nature of the assay: Inhibition of PTPase activity using recombinant r-PTP1B and IR-triphosphopeptide as substrate; ND is no data. The procedure, abridged:
(§2)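 Rat recombinant PTP1B in 33 mM TRIS-HCl, 2 mM EDTA, 50 mM β-mercaptoethanol, pH 7.4 (about 1000-2000 nmol/min/mg). Preincubated 10 min at 37 °C with or without compound in HEPES buffer pH 7.4. Released phosphate read by malachite green-ammonium molybdate at 650 nm against a phosphate standard. Quadruplicates. IC50 by four-parameter logistic fit.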

Assay [4] deals with Mus musculus. Put plainly: Evaluated in vivo for their ability to decrease plasma glucose levels in diabetic C57BL/KsJ db/db mouse at a dose 100 mg/kg/day. The format is functional. The procedure, abridged:
as §1

The target of assay [5] is T1, Tyrosine-protein phosphatase non-receptor type 1 (Mus musculus). Nature of the assay: Ability to decrease plasma insulin levels in mouse at a dose 100 mg/kg/day. The format is functional, organism-based. The procedure, abridged:
as §1

Assay [6] has as its system Mus musculus. Put plainly: Evaluated in vivo for their ability to decrease plasma glucose levels in diabetic C57BL/KsJ db/db mouse at a dose 100 mg/kg/day; *p indicates <0.05. The format is functional. The procedure, abridged: (§3)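 Mice dosed orally once daily for 4 days; plasma glucose and insulin measured and expressed as percent change versus a vehicle-treated group (mean ± SE, 4-6 mice/group). NS is generally less than -15% change. Significance is versus vehicle-treated mice.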

Assay [7] concerns Mus musculus. Put plainly: Evaluated in vivo for their ability to decrease plasma glucose levels in diabetic C57BL/KsJ ob/ob mouse at a dose 100 mg/kg/day; **p indicates <0.01. The format is functional. The procedure, abridged: as §1
Assay [8] has as its system Mus musculus. Put plainly: Evaluated for their ability to decrease plasma insulin levels in mouse at a dose 100 mg/kg/day; **p indicates <0.01. The format is functional. The procedure, abridged:
as §3

For assay [9], the system named is Mus musculus. Put plainly: Evaluated in vivo for their ability to decrease plasma glucose levels in diabetic C57BL/KsJ ob/ob mouse at a dose 100 mg/kg/day *p indicates <0.05. The format is functional. The procedure, abridged:
as §1

For assay [10], the target named is T3, Tyrosine-protein phosphatase non-receptor type 1. Nature of the assay: Inhibition of PTPase activity using recombinant r-PTP1B as the enzyme and IR-triphosphopeptide as substrate. The procedure, abridged: as §2
Assay [11] deals with Mus musculus. Nature of the assay: Evaluated for their ability to decrease plasma insulin levels in mouse at a dose 100 mg/kg/day, *p indicates <0.05. The format is functional. The procedure, abridged: as §1
In assay [12] the test system is Mus musculus. Put plainly: Evaluated in vivo for their ability to decrease plasma glucose levels in diabetic C57BL/KsJ db/db mouse at a dose 50 mg/kg/day, *p indicates <0.05. The format is functional. The procedure, abridged: as §1
The subject of assay [13] is Mus musculus. Put plainly: Evaluated for their ability to decrease plasma insulin levels in mouse at a dose 100 mg/kg/day.,**p indicates <0.01. The format is functional. The procedure, abridged:
as §3

The target of assay [14] is T2, Tyrosine-protein phosphatase non-receptor type 1 (Rattus norvegicus). Put plainly: Inhibition of PTPase activity using recombinant r-PTP1B as the enzyme and IR-triphosphopeptide as substrate at 50 uM. The procedure, abridged: as §2
In assay [15] the target is T4, Tyrosine-protein phosphatase non-receptor type 1 (Homo sapiens) (UniProt P18031).
T4 sequence (whole entry): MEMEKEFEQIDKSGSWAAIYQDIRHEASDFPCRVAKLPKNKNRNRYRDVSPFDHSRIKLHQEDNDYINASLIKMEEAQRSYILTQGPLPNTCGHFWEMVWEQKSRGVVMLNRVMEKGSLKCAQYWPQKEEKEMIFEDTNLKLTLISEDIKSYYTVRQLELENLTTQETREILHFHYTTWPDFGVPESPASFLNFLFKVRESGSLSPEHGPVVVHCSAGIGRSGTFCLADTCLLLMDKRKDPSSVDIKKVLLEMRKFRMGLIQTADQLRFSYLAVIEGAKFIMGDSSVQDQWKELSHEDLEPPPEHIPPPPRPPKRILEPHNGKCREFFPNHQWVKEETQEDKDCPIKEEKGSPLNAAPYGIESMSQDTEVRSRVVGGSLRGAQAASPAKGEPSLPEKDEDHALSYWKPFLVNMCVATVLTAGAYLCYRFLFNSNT
Nature of the assay: % inhibition of PTPase activity, recombinant Protein Tyrosine Phosphatase 1b as the enzyme at a concentration 50 uM. The procedure, abridged: as §2

The test system of assay [16] is Mus musculus. Put plainly: Evaluated in vivo for their ability to decrease plasma glucose levels in diabetic C57BL/KsJ ob/ob mouse at a dose 100 mg/kg/day.,**p indicates <0.01. The format is functional. The procedure, abridged:
as §3

Assay [17] deals with Mus musculus. Nature of the assay: (§4) Evaluated in vivo for their ability to decrease plasma glucose levels in diabetic C57BL/KsJ db/db mouse at a dose 100 mg/kg/day, *p indicates <0.05. The format is functional. The procedure, abridged: as §1
In assay [18] the test system is Mus musculus. Nature of the assay: Evaluated for their ability to decrease plasma insulin levels in mouse at a dose 100 mg/kg/day, **p indicates <0.01. The format is functional. The procedure, abridged: as §1
Assay [19] relates to Mus musculus. The assay is described as §4. The format is functional. The procedure, abridged:
as §3
This is another data set of the same source.

Assay [20] deals with Mus musculus. Put plainly: Evaluated in vivo for their ability to decrease plasma glucose levels in diabetic C57BL/KsJ ob/ob mouse at a dose 100 mg/kg/day, **p indicates <0.01. The format is functional. The procedure, abridged: as §1

As usually defined, the inhibition is the percentage by which the read-out fell short of the control. By IC50 is commonly meant the concentration that inhibits the measured activity by half. Regarding `Cc1oc(-c2ccc(OC(F)(F)F)cc2)nc1COc1cccc(C(C)CCn2oc(=O)[nH]c2=O)c1` (stereo not given), the Decrease entry in assay [1] was “Not significant”; in the assay on Mus musculus [4], 41%; in assay [5], “Not significant”. The inhibition in assay [2] came to 47%. In assay [3], the IC50 entry is listed as “Not significant”.
With `C/C(=C\Cn1oc(=O)[nH]c1=O)c1cccc(OCc2nc(-c3ccccc3)oc2C)c1` (stereo in doubt; 49), the Decrease in the assay with Mus musculus [6] is reported as 28%; in the assay with Mus musculus [7], 39%; in the assay with Mus musculus [8], 76%.
On to `C/C(=C\Cn1sc(=O)[nH]c1=O)c1cccc(OCc2nc(-c3ccc(C(F)(F)F)cc3)oc2C)c1`, for which the results for the Decrease in the assay on Mus musculus [9] and in the assay on Mus musculus [11] were 29% and 26%, respectively. For the same compound, the 50% inhibitory concentration (IC50) in assay [10] worked out at 3.8 µM. In [2], the inhibition entry was “Not significant”.
With `C/C(=C/C=C/Cn1oc(=O)[nH]c1=O)c1cccc(OCc2nc(-c3ccccc3)oc2C)c1`, the Decrease in the assay on Mus musculus [12] was 19%; in [1], “Not significant”; in assay [5], “Not significant”. This compound gave an inhibition in [2] of 55%. In assay [3], the IC50 entry is recorded as “Not significant”.
On to `CCCC/C(=C\Cn1oc(=O)[nH]c1=O)c1cccc(OCc2nc(-c3ccc(C(F)(F)F)cc3)oc2C)c1`, for which the Decrease in the assay with Mus musculus [13] amounted to 88%; in the assay on Mus musculus [16], 61%. The inhibition in [14] amounted to 1.9%; in assay [15], 1.4%.
For `C/C(=C\Cn1oc(=O)[nH]c1=O)c1ccc(OCc2nc(-c3ccc(C(F)(F)F)cc3)oc2C)cc1`, the Decrease entry is “Not significant” in [1], “Not significant” in assay [5] and 16% with Mus musculus [17]. This compound came in with an inhibition in assay [2] of 4.3%.
Take `C/C(=C\Cn1oc(=O)[nH]c1=O)c1cccc(OCc2nc(-c3ccc(OC(F)(F)F)cc3)oc2C)c1`: the Decrease in the assay with Mus musculus [18] came to 82%; in the assay on Mus musculus [19], 41%; in the assay with Mus musculus [20], 39%. Moreover, the inhibition in [2] amounted to 57%. Besides, the IC50 entry in assay [3] is recorded as “Not significant”.
